Tests used:
Homo sapiens [1] = organism: Homo sapiens; experiment: (§1) Concentration of peptide resulting in 50% inhibition of C5a (100 nM) causing the release of MPO from polymorphonuclear leukocytes; format: functional, organism-based
Summary of the method: (§2)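 Freshly isolated human PMNs primed with cytochalasin B (10 µg/mL, 10 min, 37 °C). Cells (4 × 10⁶/mL) preincubated 10 min at 37 °C with peptide in Hank's balanced salt solution with 0.1% gelatin. Challenged with C5a (100 nM) for 10 min. Myeloperoxidase read-out: pH 6.8 phosphate buffer, dimethoxybenzidine/H₂O₂, stopped at 20 min with sodium azide. A450 corrected for no-peptide controls.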

Homo sapiens [2] = organism: Homo sapiens; experiment: as §1; format: functional, organism-based; summary of the method: as §2; remark: listed apart in the source
[3] = molecular target: T1, C5a anaphylatoxin chemotactic receptor 1 (Homo sapiens, UniProt P21730); experiment: (§3) Inhibition of binding of [125I]C5a to human polymorphonuclear leukocyte C5a receptor
T1 sequence (P21730 whole entry): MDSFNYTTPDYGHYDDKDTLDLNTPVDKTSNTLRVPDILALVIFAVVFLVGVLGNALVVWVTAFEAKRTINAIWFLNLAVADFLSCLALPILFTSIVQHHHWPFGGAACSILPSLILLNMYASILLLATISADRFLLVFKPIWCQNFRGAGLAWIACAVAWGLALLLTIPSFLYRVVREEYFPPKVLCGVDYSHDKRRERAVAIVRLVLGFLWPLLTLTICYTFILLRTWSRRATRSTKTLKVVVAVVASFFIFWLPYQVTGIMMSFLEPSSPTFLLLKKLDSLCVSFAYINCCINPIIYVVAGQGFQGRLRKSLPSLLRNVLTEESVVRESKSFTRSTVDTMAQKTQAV
Summary of the method: (§4)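 Competition binding on fresh human PMNs (0.2 × 10⁶) with [¹²⁵I]C5a (~50 pM). Buffer: 50 mM HEPES, 1 mM CaCl₂, 5 mM MgCl₂, 0.5% BSA, 0.1% bacitracin, 100 μM PMSF. Incubated 60 min at 4 °C, then filtered, washed and γ-counted. Nonspecific binding defined with 1 mM peptide or 100 nM C5a.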

[4] = molecular target: T1, C5a anaphylatoxin chemotactic receptor 1; experiment: as §3; summary of the method: as §4; remark: listed apart in the source
[5] = molecular target: T1, C5a anaphylatoxin chemotactic receptor 1; experiment: (§5) Inhibition of binding of [125I]C5a to human polymorphonuclear leukocyte(PMN) C5a anaphylatoxin chemotactic receptor
Summary of the method: (§6)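 Competition binding on freshly isolated whole human PMNs (0.2 × 10⁶/well) against ~50 pM [125I]C5a, with unlabeled peptide or recombinant human C5a as competitor. Buffer: 50 mM HEPES, 1 mM CaCl2, 5 mM MgCl2, 0.5% BSA, 0.1% bacitracin, 100 μM PMSF. Incubated 60 min at 4 °C, then filtered, washed once and gamma-counted. Nonspecific binding set with 1 mM peptide or 100 nM C5a.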

[6] = molecular target: T1, C5a anaphylatoxin chemotactic receptor 1; experiment: as §5; summary of the method: as §6; remark: listed apart in the source

SMILES	IC50 (Homo sapiens [1]) [µM]	IC50 (Homo sapiens [2]) [µM]	IC50 [3] [µM]	IC50 [4] [µM]	IC50 [5] [µM]	IC50 [6] [µM]
CN[C@@H](Cc1ccccc1)C(=O)N[C@@H](CCCCN)C(=O)N1CCCC1C(=O)N[C@H](CC1CCCCC1)C(=O)N[C@@H](Cc1c[nH]c2ccccc12)C(=O)N[C@H](CCCN=C(N)N)C(=O)O (single isomer, unassigned)	0.1	0.107	–	–	–	–
CC(=O)N[C@@H](Cc1ccccc1)C(=O)N[C@@H](CCCCN)C(=O)N1CCCC1C(=O)N[C@H](CC1CCCCC1)C(=O)N[C@@H](Cc1c[nH]c2ccccc12)C(=O)N[C@H](CCCN=C(N)N)C(=O)O (single isomer, unassigned)	–	–	4.8	4.79	–	–
CC(C)[C@H](NC(=O)[C@H](CO)NC(=O)[C@H](Cc1c[nH]cn1)NC(=O)[C@H](CCCCN)NC(=O)[C@H](Cc1ccc(O)cc1)NC(=O)[C@@H](N)CCCCN)C(=O)N[C@H](C(=O)N[C@@H](CCCCN)C(=O)N[C@@H](CCCCN)C(=O)NCCCCC(=O)NCC(=O)NCC(=O)NCC(=O)NCC(=O)N[C@@H](Cc1ccccc1)C(=O)N[C@@H](CCCCN)C(=O)N1CCC[C@H]1C(=O)N[C@H](CC1CCCCC1)C(=O)N[C@@H](Cc1c[nH]c2ccccc12)C(=O)N[C@H](CCCNC(=N)N)C(=O)O)C(C)C	0.07	0.0724	0.2	> 0.174	–	–
NCCCC[C@H](NC(=O)[C@@H](N)Cc1ccccc1)C(=O)N1CCCC1C(=O)N[C@H](CC1CCCCC1)C(=O)N[C@@H](Cc1c[nH]c2ccccc12)C(=O)N[C@H](CCCN=C(N)N)C(=O)O (single isomer, unassigned)	6.8	6.76	2	1.95	–	–
C[C@H](NC(=O)[C@@H](N)Cc1ccccc1)C(=O)N1CCCC1C(=O)N[C@H](CC1CCCCC1)C(=O)N[C@@H](Cc1c[nH]c2ccccc12)C(=O)N[C@H](CCCN=C(N)N)C(=O)O (single isomer, unassigned)	3.7	3.63	9	9.12	–	–
NCCCC[C@H](NC(=O)[C@@H](N)Cc1ccccc1)C(=O)N[C@@H](Cc1ccccc1)C(=O)N[C@@H](CCCCN)C(=O)N1CCC[C@H]1C(=O)N[C@H](CC1CCCCC1)C(=O)N[C@@H](Cc1c[nH]c2ccccc12)C(=O)N[C@H](CCCN=C(N)N)C(=O)O	0.5	0.501	4.6	4.57	–	–
C[C@H](N)C(=O)N[C@@H](CCCCN)C(=O)N1CCCC1C(=O)N[C@H](CC1CCCCC1)C(=O)N[C@@H](Cc1c[nH]c2ccccc12)C(=O)N[C@H](CCCN=C(N)N)C(=O)O (single isomer, unassigned)	–	–	> 1000	> 1000	–	–
CC(=O)N[C@@H](Cc1ccccc1)C(=O)N[C@@H](CCCCN)C(=O)N1CCCC1C(=O)N[C@H](CC1CCCCC1)C(=O)N[C@@H](CC1c2ccccc2-c2ccccc21)C(=O)N[C@H](CCCN=C(N)N)C(=O)O (single isomer, unassigned; 16b)	–	–	116	> 115	–	–
CC(=O)N[C@@H](Cc1ccccc1)C(=O)N[C@@H](CCCCN)C(=O)N1CCCC1C(=O)N[C@H](CC1CCCCC1)C(=O)N[C@@H](CC1c2ccccc2-c2ccccc21)C(=O)N[C@H](CCCN=C(N)N)C(=O)O (single isomer, unassigned; 16a)	–	–	51	> 51.3	–	–
CN[C@@H](Cc1ccccc1)C(=O)N[C@@H](CCCCN)C(=O)N1CCCC1C(=O)N[C@H](CC1CCCCC1)C(=O)N[C@@H](Cc1c[nH]c2ccccc12)C(=O)N[C@@H](CCCN=C(N)N)C(=O)O (single isomer, unassigned)	2	1.95	–	–	–	–
N=C(N)NCCC[C@H]1NC(=O)[C@H](Cc2c[nH]c3ccccc23)NC(=O)[C@@H](CC2CCCCC2)NC(=O)[C@@H]2CCCN2C(=O)[C@H](Cc2c[nH]c3ccccc23)NC(=O)[C@H](Cc2ccccc2)NC1=O	–	–	–	> 42.7	–	–
CCCC[C@H](NC(=O)[C@H](Cc1ccccc1)NC(C)=O)C(=O)N1CCCC1C(=O)N[C@H](CC1CCCCC1)C(=O)N[C@@H](Cc1c[nH]c2ccccc12)C(=O)N[C@H](CCCN=C(N)N)C(=O)O (single isomer, unassigned)	1.4	1.41	3.6	3.55	–	–
NCCCC[C@H](NC(=O)[C@H](Cc1ccccc1)NC(=O)[C@@H](N)CCCCN)C(=O)N1CCCC1C(=O)N[C@H](CC1CCCCC1)C(=O)N[C@@H](Cc1c[nH]c2ccccc12)C(=O)N[C@H](CCCN=C(N)N)C(=O)O (single isomer, unassigned)	0.3	0.269	2.6	2.63	–	–
CN1C(=O)[C@@H](CCCN=C(N)N)NC(=O)[C@H](Cc2c[nH]c3ccccc23)NC(=O)[C@@H](CC2CCCCC2)NC(=O)[C@@H]2CCCN2C(=O)[C@H](Cc2c[nH]c3ccccc23)NC(=O)[C@@H]1Cc1ccccc1	2.1	1.51	3	2.95	–	–
NC(N)=NCCC[C@@H](NC(=O)[C@H](Cc1c[nH]c2ccccc12)NC(=O)[C@@H](CC1CCCCC1)NC(=O)C1CCCN1C(=O)[C@H](Cc1c[nH]c2ccccc12)NC(=O)[C@@H](N)Cc1ccccc1)C(=O)O (single isomer, unassigned)	0.3	0.316	–	–	5.89	5.9
CC(C)[C@H](NC(=O)[C@H](CO)NC(=O)[C@H](Cc1c[nH]cn1)NC(=O)[C@H](CCCCN)NC(=O)[C@H](Cc1ccc(O)cc1)NC(=O)[C@@H](N)CCCCN)C(=O)N[C@H](C(=O)N[C@@H](CCCCN)C(=O)N[C@@H](CCCCN)C(=O)NCCCCC(=O)N[C@@H](Cc1ccccc1)C(=O)N[C@@H](CCCCN)C(=O)N1CCC[C@H]1C(=O)N[C@H](CC1CCCCC1)C(=O)N[C@@H](Cc1c[nH]c2ccccc12)C(=O)N[C@H](CCCN=C(N)N)C(=O)O)C(C)C	0.2	0.245	1.2	1.23	–	–
CC(=O)N[C@@H](Cc1ccccc1)C(=O)N[C@@H](CCCN)C(=O)N1CCCC1C(=O)N[C@H](CC1CCCCC1)C(=O)N[C@@H](Cc1c[nH]c2ccccc12)C(=O)N[C@H](CCCN=C(N)N)C(=O)O (single isomer, unassigned)	0.2	0.191	0.8	0.794	–	–

— ChEMBL document CHEMBL1132227, “Low-molecular-weight peptidic and cyclic antagonists of the receptor for the complement factor C5a” (J Med Chem, 1999)
